From ChEMBL document CHEMBL1136934, “Synthesis of some novel organic nitrates and comparative in vitro study of their vasodilator profile” (J Med Chem, 2009) come the findings set out here.

SMILES strings stand for the structures.

The test system of assay [1] is Aorta. As to the kind of experiment: Vasodilatory activity in Wistar rat endothelium-denuded thoracic aortic ring assessed as inhibition of phenylephrine-induced contraction. Format: functional, tissue-based. The method, boiled down:
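Endothelium removed from rat aorta; three helically cut strips per aorta. Once agonist contraction plateaued, cumulative vasodilator concentrations were added. EC50 (µM) given as mean ± SE, n = 3-15.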

The subject of assay [2] is Aorta. As to the kind of experiment: Vasodilatory activity in Wistar rat endothelium-denuded cross tolerant thoracic aortic ring assessed as inhibition of phenylephrine-induced contraction preincubated with 0.55 mM GTN for 1 hr followed by washing. Format: functional, tissue-based. A digest of the protocol: (§1)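 Endothelium-denuded helical rat aortic strips. After 1 h equilibration, strips were incubated in 0.55 mM GTN for 1 h, then washed extensively for 1 h. Cumulative concentration-response curves were then run on contracted strips. EC50 (µM, mean ± SE, n = 3-15) was compared with untreated strips.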

Assay [3] has as its system Aorta. The experiment in a line: Ratio of EC50 for vasodilatory activity in Wistar rat endothelium-denuded thoracic aortic ring in presence of benomyl to EC50 for vasodilatory activity in Wistar rat endothelium-denuded thoracic aortic ring. Format: functional.
Assay [4] relates to Aorta. As to the kind of experiment: Ratio of EC50 for vasodilatory activity in Wistar rat endothelium-denuded cross tolerant thoracic aortic ring preincubated with 0.55 mM GTN for 1 hr followed by washing to EC50 for vasodilatory activity in Wistar rat endothelium-denuded thoracic aortic ring. Format: functional. A digest of the protocol: as §1
For assay [5], the system named is Aorta. As to the kind of experiment: Ratio of EC50 for vasodilatory activity in Wistar rat endothelium-denuded thoracic aortic ring in presence of chloral hydrate to EC50 for vasodilatory activity in Wistar rat endothelium-denuded thoracic aortic ring. Format: functional.
For assay [6], the system named is Aorta. As to the kind of experiment: Vasodilatory activity in Wistar rat endothelium-denuded thoracic aortic ring assessed as inhibition of phenylephrine-induced contraction drug treated 30 mins after ALDH2 inhibitor benomyl treatment. As to conditions: 0.5 h. Format: functional, tissue-based.
Assay [7] concerns Aorta. As to the kind of experiment: Vasodilatory activity in Wistar rat endothelium-denuded thoracic aortic ring assessed as inhibition of phenylephrine-induced contraction drug treated 30 mins after 1 uM soluble guanylate cyclase heme site inhibitor ODQ treatment. The settings on record: 0.5 h. Format: functional, tissue-based.
For assay [8], the system named is Aorta. As to the kind of experiment: Vasodilatory activity in Wistar rat endothelium-denuded thoracic aortic ring assessed as inhibition of phenylephrine-induced contraction drug treated 30 mins after ALDH2 inhibitor chloral hydrate treatment. It is filed as functional, tissue-based. The settings on record: 0.5 h.

On to `O=[N+]([O-])OCCCc1ccccc1`, for which the EC50 in the assay with Aorta [1] is 160 nM; with Aorta [2], 20 µM; with Aorta [6] it was 1500 nM; with Aorta [7] it was greater than 100 µM; in the assay on Aorta [8], 3000 nM. Moreover, the “Ratio EC50” value in the assay with Aorta [3] was 9.4; with Aorta [4], 125; in the assay on Aorta [5] it was 19.
Take `O=[N+]([O-])OC[C@H](Cc1ccccc1)O[N+](=O)[O-]`: the EC50 was 61 nM with Aorta [1]; 6.1 µM in the assay on Aorta [2]; 600 nM in the assay with Aorta [6]; greater than 100 µM in the assay on Aorta [7]; 1200 nM in the assay on Aorta [8]. Also, the entries for the “Ratio EC50” value in the assay on Aorta [3], in the assay on Aorta [4] and in the assay with Aorta [5] were 9.8, 100 and 20, respectively.
Consider `O=[N+]([O-])OC[C@@H](CCc1ccccc1)O[N+](=O)[O-]`, for which the half-maximal effective concentration (EC50) in the assay on Aorta [1] was determined as 49 nM; in the assay on Aorta [2], 1.6 µM; with Aorta [6], 120 nM; in the assay with Aorta [7], 29 µM; in the assay with Aorta [8], 270 nM. The figures for the “Ratio EC50” value in the assay on Aorta [3], with Aorta [4] and in the assay on Aorta [5] were 2.4, 33 and 5.5, respectively.
For the compound `O=[N+]([O-])OC[C@H](CCc1ccccc1)O[N+](=O)[O-]`, the EC50 in the assay on Aorta [1] stood at 49 nM; in the assay with Aorta [2], 2.4 µM; in the assay on Aorta [6] it was 160 nM; in the assay with Aorta [7], 30 µM; in the assay on Aorta [8], 370 nM. Further, the entries for the “Ratio EC50” value in the assay with Aorta [3], in the assay with Aorta [4] and in the assay with Aorta [5] were 3.3, 49 and 7.6, respectively.
Consider `O=[N+]([O-])OC[C@@H](Cc1ccccc1)O[N+](=O)[O-]`, for which the EC50 with Aorta [1] was 63 nM; with Aorta [2], 6.4 µM; in the assay with Aorta [6], 630 nM; in the assay with Aorta [7] it was greater than 100 µM; with Aorta [8] it was 1200 nM. The “Ratio EC50” value in the assay with Aorta [3] was found to be 10; with Aorta [4] it was 102; with Aorta [5], 19.
For `O=[N+]([O-])OCC(CO[N+](=O)[O-])O[N+](=O)[O-]` [NITROGLYCERIN], the EC50 is 29 nM in the assay on Aorta [1]; 4.4 µM in the assay on Aorta [2]; 420 nM in the assay on Aorta [6]; greater than 100 µM in the assay on Aorta [7]; 940 nM in the assay on Aorta [8]. Further, the “Ratio EC50” value in the assay with Aorta [3] is given as 14; in the assay with Aorta [4], 152; in the assay on Aorta [5] it was 32.
Turning to `O=[N+]([O-])OCCCCc1ccccc1`, the EC50 with Aorta [1] amounted to 150 nM; in the assay on Aorta [2], 4.5 µM; with Aorta [6], 510 nM; in the assay on Aorta [7], 66 µM; in the assay with Aorta [8], 1100 nM. Moreover, the “Ratio EC50” value in the assay with Aorta [3] came out at 3.4; with Aorta [4] it was 30; with Aorta [5], 7.3.

What is called EC50 is the concentration giving half of the maximal effect.
